ChEMBL document CHEMBL3232782, “1,2,3,4,8,9,10,11-octahydrobenzo[j]phenanthridine-7,12-diones as new leads against Mycobacterium tuberculosis” (J Med Chem, 2014)
In brackets after ≈: the same amount, converted by molar mass.

System: Mycobacterium tuberculosis variant bovis
Assay: Antimycobacterial activity against Mycobacterium bovis AN5 expressing luciferase assessed as growth inhibition after 6 days by luminometry
Assay type: functional
Conditions: AN5, 144 h
How it was run: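 Strains carried pSMT1 luxAB reporter plasmid. DMSO stocks 10 mM, serially diluted in 7H9 + 10% FCS, triplicate wells. Filtered bacterial suspension at 50 000 RLU/mL. Luminescence read after 6 days using 1% n-decanal substrate. […] Growth temperatures: M.tb 37 °C; M. avium and M. bovis 39 °C.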

| SMILES | MIC [µM] |
| --- | --- |
| CC(C)(C)C1CCc2ncc3c(c2C1)C(=O)C1=C(C3=O)C2CCC1C2 (centres undefined) | 0.78 (≈ 0.262 µg/mL) |
| CCOC(=O)C1CCc2ncc3c(c2C1)C(=O)C1=C(C3=O)C2CCC1C2 (centres undefined) | 0.09 (≈ 0.0316 µg/mL) |
| CCOC(=O)C1CCc2ncc3c(c2C1)C(=O)C1=C(C3=O)C2CCC1CC2 (centres undefined) | 0.57 (≈ 0.208 µg/mL) |
| NNC(=O)c1ccncc1 [ISONIAZID] | 0.08 (≈ 0.011 µg/mL) |
